ChEMBL document CHEMBL5696442, “Discovery of type II inhibitors of TGFβ-activated kinase 1 (TAK1) and mitogen-activated protein kinase kinase kinase kinase 2 (MAP4K2)” (J Med Chem, 2015)
The source made the active and inactive calls. No cut-off for these calls is given here.

What was measured:
[1] = target: Wee1-like protein kinase (Homo sapiens) (UniProt P30291); assay: Inhibition of Wee1 K2 labeling site in human Huh-7 cells at 1 uM by KiNativ Profiling analysis relative to control; type: cell-based
[2] = target: T1, Dual specificity mitogen-activated protein kinase kinase 5 (Homo sapiens) (UniProt Q13163); assay: Inhibition of MAP2K5 Lys2 labeling site in human A-375 cells at 5 uM by KiNativ Profiling analysis relative to control; type: cell-based
T1 sequence (whole entry): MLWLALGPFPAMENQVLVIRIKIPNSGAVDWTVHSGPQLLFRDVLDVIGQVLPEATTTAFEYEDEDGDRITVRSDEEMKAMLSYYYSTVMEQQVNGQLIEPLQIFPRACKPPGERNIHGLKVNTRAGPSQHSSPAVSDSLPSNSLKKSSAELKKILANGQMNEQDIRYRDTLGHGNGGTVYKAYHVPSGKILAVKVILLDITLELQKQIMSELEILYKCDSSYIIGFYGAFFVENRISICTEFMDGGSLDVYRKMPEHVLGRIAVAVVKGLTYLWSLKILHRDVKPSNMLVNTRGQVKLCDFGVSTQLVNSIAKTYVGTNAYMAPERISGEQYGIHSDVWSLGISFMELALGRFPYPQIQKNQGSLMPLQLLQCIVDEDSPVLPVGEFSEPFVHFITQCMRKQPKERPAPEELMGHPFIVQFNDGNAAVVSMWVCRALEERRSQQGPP

[3] = target: Phosphatidylinositol 4,5-bisphosphate 3-kinase catalytic subunit beta isoform (Homo sapiens) (UniProt P42338); assay: Inhibition of PIK3CB ATP labeling site in human Huh-7 cells at 10 uM by KiNativ Profiling analysis relative to control; type: cell-based
[4] = target: Receptor-interacting serine/threonine-protein kinase 1 (Homo sapiens) (UniProt Q13546); assay: Inhibition of RIPK1 (unknown origin) at 10 uM by Ambit Kinomescan binding assay relative to control; values are per cent of control
[5] = target: LIM domain kinase 2 (Homo sapiens) (UniProt P53671); assay: Inhibition of LIMK2 (unknown origin) at 10 uM by Ambit Kinomescan binding assay
Chain of LIM domain kinase 2 (Homo sapiens) (P53671 whole entry, looked up, the tested form may be a part): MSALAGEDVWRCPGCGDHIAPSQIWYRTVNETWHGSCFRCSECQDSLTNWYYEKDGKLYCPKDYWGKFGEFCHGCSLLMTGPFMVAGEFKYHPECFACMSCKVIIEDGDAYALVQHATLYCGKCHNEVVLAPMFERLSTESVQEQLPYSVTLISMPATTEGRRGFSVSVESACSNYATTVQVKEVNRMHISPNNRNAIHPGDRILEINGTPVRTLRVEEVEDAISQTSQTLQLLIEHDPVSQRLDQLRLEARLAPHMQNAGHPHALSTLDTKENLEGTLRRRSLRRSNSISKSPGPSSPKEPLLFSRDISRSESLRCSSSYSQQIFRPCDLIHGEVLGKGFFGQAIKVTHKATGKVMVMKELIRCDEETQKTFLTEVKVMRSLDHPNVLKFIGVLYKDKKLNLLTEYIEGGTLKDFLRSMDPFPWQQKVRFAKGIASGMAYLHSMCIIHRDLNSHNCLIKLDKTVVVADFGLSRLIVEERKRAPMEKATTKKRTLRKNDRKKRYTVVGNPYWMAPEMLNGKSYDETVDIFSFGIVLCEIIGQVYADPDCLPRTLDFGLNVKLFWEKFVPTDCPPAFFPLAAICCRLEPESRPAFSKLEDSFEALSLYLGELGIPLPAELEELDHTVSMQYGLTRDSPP

[6] = target: DNA-PK/Ku70/Ku85 (Homo sapiens) (UniProt P78527+P12956+P13010); assay: Inhibition of DNAPK ATP labeling site harbouring GHDEREHPFLVKGGEDLRQDQR in human A-375 cells at 0.5 uM by KiNativ Profiling analysis relative to control; type: cell-based
[7] = target: Mitogen-activated protein kinase 14 (Homo sapiens, UniProt Q16539); assay: Inhibition of p38 alpha in human A-375 cells at 0.05 uM by KiNativ Profiling analysis relative to control; type: cell-based
[8] = target: T2, Dual specificity mitogen-activated protein kinase kinase 3 (Homo sapiens) (UniProt P46734); assay: Inhibition of MEK3 (unknown origin) at 1 uM by Ambit Kinomescan binding assay relative to control; values are per cent of control
T2 sequence (whole entry): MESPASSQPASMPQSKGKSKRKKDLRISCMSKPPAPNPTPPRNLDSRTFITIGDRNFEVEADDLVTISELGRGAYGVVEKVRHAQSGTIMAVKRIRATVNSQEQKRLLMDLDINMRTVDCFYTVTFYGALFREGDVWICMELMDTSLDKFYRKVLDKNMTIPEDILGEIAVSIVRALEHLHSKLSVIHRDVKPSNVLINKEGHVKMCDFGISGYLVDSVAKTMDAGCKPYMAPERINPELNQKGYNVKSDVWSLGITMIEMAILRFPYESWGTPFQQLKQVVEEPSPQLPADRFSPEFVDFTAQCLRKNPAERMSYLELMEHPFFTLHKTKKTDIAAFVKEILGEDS

[9] = target: Casein kinase I isoform delta (Homo sapiens) (UniProt P48730); assay: Inhibition of CSNK1D (unknown origin) at 1 uM by Ambit Kinomescan binding assay relative to control
Chain of Casein kinase I isoform delta (Homo sapiens) (P48730 whole entry, looked up, canonical isoform): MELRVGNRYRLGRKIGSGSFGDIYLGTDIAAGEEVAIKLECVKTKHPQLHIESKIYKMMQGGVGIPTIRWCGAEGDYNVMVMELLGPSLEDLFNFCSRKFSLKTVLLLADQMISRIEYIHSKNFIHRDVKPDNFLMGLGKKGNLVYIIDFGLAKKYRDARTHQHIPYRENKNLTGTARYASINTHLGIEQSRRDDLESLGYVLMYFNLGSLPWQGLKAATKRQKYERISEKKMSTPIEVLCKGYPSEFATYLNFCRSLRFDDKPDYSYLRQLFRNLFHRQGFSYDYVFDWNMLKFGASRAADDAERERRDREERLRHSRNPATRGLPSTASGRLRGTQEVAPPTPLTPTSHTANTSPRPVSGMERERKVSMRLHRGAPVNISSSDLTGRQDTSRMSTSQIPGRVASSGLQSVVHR
Procedure, shortened: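 In vitro ATP-site competition binding assay against a panel of over 420 kinases (KinomeScan), with compound tested at 10 or 1 μM.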

[10] = target: T3, Myotonin-protein kinase (Homo sapiens) (UniProt Q09013); assay: Inhibition of DMPK (unknown origin) at 1 uM by Ambit Kinomescan binding assay relative to control; values are per cent of control
T3 sequence (whole entry): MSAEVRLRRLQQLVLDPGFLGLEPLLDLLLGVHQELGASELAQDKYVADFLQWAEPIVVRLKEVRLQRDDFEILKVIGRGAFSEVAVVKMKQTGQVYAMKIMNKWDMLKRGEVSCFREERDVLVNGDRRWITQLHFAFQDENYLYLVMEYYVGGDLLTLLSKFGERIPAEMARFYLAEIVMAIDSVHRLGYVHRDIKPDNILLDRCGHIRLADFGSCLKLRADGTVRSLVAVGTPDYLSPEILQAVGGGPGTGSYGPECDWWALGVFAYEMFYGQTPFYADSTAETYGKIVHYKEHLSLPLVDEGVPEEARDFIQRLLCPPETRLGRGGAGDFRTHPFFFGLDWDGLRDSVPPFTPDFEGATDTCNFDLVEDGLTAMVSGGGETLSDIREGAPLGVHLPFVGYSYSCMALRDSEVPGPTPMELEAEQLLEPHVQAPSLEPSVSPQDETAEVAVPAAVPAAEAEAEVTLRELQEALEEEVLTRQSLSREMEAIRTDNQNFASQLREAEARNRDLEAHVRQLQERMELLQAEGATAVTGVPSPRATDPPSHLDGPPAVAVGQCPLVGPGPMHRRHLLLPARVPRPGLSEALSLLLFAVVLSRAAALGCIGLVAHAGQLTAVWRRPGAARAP

[11] = target: Protein kinase C iota type (Homo sapiens) (UniProt P41743); assay: Inhibition of PRKCI (unknown origin) at 1 uM by Ambit Kinomescan binding assay relative to control; values are per cent of control
BaF3 = assay: Antiproliferative activity against parental mouse BaF3 cells assessed reduction in cell viability measured after 48 hrs by Celltiter-glo assay; type: functional, cell-based; settings: BaF3, 48 h
[12] = target: Serine/threonine-protein kinase ATR (Homo sapiens) (UniProt Q13535); assay: Inhibition of ATR in human Huh-7 cell lysate at 1 uM by KiNativ Profiling analysis relative to control; type: subcellular
Chain of Serine/threonine-protein kinase ATR (Homo sapiens) (Q13535 whole entry, looked up): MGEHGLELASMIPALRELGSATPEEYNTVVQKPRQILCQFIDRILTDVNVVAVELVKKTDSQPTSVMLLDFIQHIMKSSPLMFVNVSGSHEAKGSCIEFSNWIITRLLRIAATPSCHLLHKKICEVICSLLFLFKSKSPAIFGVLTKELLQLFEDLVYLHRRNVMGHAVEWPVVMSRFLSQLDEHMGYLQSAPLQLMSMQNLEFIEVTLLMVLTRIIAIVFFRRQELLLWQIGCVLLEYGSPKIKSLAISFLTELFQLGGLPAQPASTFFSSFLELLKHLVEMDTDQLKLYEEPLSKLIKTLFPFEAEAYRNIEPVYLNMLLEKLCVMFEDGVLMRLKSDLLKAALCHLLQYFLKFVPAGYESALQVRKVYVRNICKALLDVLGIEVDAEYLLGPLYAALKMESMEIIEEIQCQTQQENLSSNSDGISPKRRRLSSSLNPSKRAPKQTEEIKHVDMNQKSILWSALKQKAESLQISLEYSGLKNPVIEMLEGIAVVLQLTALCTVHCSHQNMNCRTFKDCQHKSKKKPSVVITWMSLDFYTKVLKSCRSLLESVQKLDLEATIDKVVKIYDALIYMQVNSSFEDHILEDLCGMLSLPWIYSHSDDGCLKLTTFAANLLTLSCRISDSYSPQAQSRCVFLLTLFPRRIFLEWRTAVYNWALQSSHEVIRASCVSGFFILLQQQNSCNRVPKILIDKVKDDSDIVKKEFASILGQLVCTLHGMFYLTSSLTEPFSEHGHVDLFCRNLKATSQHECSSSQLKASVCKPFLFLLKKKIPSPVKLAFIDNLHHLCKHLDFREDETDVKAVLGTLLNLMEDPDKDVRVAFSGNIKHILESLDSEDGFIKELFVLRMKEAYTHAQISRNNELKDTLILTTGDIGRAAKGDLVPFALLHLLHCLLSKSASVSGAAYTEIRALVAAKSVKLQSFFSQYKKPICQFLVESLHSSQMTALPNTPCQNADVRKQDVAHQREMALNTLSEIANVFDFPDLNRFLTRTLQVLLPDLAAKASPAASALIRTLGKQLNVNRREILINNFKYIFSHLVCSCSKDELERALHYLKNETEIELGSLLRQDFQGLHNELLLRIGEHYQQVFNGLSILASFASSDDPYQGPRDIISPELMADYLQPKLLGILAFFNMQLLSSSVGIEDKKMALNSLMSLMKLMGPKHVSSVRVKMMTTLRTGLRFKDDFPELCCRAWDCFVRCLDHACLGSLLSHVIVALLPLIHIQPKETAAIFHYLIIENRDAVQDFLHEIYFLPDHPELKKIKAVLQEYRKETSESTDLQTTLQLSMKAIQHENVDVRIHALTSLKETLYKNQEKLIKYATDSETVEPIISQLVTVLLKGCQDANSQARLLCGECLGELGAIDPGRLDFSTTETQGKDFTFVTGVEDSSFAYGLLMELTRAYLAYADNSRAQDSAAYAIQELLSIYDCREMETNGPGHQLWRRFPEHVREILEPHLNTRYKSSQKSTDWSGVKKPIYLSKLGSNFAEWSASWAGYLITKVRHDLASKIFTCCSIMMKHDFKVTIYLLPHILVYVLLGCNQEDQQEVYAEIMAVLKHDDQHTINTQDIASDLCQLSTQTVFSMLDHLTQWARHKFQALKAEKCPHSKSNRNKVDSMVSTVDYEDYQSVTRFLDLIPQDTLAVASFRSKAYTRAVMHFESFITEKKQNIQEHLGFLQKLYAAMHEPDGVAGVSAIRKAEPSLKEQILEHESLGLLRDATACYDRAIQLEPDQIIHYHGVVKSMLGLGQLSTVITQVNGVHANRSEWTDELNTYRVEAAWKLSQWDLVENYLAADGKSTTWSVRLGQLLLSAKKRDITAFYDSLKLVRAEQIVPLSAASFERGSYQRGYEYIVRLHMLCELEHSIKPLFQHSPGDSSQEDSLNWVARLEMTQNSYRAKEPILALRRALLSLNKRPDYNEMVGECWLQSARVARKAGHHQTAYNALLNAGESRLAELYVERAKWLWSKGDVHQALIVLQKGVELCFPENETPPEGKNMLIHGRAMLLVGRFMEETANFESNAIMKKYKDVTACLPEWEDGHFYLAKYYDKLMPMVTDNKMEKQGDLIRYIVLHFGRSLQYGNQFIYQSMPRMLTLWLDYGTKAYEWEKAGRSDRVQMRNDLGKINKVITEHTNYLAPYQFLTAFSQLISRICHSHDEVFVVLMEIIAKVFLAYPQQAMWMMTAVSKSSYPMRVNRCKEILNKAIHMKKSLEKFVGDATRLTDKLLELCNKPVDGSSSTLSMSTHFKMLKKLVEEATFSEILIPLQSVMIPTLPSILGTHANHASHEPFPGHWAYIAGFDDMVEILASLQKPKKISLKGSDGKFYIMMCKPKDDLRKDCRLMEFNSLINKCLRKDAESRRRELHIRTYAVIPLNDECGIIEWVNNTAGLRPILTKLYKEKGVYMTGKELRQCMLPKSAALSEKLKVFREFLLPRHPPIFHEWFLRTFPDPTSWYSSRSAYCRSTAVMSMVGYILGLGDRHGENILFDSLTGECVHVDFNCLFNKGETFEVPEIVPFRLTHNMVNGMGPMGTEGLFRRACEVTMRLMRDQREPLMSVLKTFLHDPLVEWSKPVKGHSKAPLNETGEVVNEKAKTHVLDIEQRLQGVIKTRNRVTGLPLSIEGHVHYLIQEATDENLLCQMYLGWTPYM

[13] = target: Misshapen-like kinase 1 (Homo sapiens) (UniProt Q8N4C8); assay: Inhibition of ZC3/MINK Lys2 labeling site in human Huh-7 cells at 1 uM by KiNativ Profiling analysis relative to control; type: cell-based
Chain of Misshapen-like kinase 1 (Homo sapiens) (Q8N4C8 whole entry, looked up): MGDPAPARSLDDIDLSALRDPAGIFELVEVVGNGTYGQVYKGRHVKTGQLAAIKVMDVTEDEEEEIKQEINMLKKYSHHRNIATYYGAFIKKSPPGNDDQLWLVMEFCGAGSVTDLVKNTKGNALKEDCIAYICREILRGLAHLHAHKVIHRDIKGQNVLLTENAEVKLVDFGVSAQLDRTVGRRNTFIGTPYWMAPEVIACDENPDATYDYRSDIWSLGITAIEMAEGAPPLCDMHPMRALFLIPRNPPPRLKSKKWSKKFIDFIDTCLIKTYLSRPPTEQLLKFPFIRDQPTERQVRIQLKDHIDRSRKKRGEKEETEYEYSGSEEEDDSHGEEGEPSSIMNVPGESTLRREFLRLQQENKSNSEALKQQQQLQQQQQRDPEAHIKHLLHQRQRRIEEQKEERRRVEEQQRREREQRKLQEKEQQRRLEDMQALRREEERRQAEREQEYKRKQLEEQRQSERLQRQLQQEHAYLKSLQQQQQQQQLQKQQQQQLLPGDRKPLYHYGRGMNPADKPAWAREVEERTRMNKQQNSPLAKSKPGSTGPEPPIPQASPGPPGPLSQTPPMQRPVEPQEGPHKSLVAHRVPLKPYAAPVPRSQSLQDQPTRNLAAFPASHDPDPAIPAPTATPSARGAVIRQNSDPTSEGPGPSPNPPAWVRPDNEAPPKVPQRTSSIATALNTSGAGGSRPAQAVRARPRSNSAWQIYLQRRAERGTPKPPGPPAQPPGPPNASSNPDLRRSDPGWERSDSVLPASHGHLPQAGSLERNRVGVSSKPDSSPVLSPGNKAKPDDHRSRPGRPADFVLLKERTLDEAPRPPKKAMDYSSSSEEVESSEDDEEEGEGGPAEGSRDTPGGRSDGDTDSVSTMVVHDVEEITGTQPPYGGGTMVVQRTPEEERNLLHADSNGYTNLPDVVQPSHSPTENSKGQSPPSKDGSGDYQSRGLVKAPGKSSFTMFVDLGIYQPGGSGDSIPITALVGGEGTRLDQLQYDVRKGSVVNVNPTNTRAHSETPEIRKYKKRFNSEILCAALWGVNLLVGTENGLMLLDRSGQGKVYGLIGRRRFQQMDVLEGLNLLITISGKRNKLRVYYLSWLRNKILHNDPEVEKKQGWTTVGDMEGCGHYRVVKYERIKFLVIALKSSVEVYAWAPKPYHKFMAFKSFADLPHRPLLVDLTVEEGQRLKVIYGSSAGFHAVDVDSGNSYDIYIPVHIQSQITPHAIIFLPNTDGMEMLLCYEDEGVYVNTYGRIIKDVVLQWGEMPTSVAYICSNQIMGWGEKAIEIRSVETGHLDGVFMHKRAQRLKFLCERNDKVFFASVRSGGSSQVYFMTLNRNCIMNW

[14] = target: Serine/threonine-protein kinase/endoribonuclease IRE1 (Homo sapiens) (UniProt O75460); assay: Inhibition of IRE1 Lys2 labeling site in human Huh-7 cells at 1 uM by KiNativ Profiling analysis relative to control; type: cell-based
[15] = target: Cyclin-dependent kinase 11B (Homo sapiens) (UniProt P21127); assay: Inhibition of CDK11 Lys2 labeling site in human Huh-7 cell lysate at 1 uM by KiNativ Profiling analysis relative to control; type: subcellular

With `CCN1CCN(Cc2ccc(NC(=O)c3ccc(C)c(Oc4ccnc5[nH]ccc45)c3)cc2C(F)(F)F)CC1` as the molecule, how does the inhibition [1] read?
The inhibition was 1.5%.

And the inhibition [2]?
The inhibition was -7.1%.

And the inhibition [3]?
Its inhibition is “inactive”.

And the residual activity [4]?
Its residual activity is 0%.

What about the inhibition [5] of the same molecule?
Its inhibition is “inactive”.

What about the inhibition [6] of the same molecule?
Its inhibition is -6%.

How did the inhibition [7] turn out when `CCN1CCN(Cc2ccc(NC(=O)c3ccc(C)c(/C=C/c4cnc5[nH]ccc5c4OC)c3)cc2C(F)(F)F)CC1` was run?
The inhibition was 73.1%.

What about the residual activity [8] of the same molecule?
Its residual activity is 62%.

What about the inhibition [9] of the same molecule?
Its inhibition is 84%.

And the residual activity [10]?
Its residual activity is 100%.

What about the residual activity [11] of the same molecule?
Its residual activity is 100%.

What about the IC50 (BaF3) of the same molecule?
The IC50 was 4.02 µM.

For `CNc1cc(Oc2cc(C(=O)Nc3cc(N4CCN(C)CC4)cc(C(F)(F)F)c3)ccc2C)ncn1`, which inhibition [12] is on record?
Its inhibition is 22.6%.

And the inhibition [13]?
Its inhibition is 9.7%.

And the inhibition [14]?
Its inhibition is -9.9%.

And the inhibition [15]?
Its inhibition is -8.6%.
